Laboratory results reported in ChEMBL document CHEMBL4406845, “Synthesis of benzotriazoles derivatives and their dual potential as α-amylase and α-glucosidase inhibitors in vitro: Structure-activity relationship, molecular docking, and kinetic studies” (Eur J Med Chem, 2019).

Tests used:
Alpha amylase = target: T1, Alpha amylase (Homo sapiens, UniProt P0DUB6); experiment: Inhibition of alpha-amylase (unknown origin) using starch as substrate preincubated for 10 mins followed by substrate addition and measured after 10 mins by dinitrosalicylic acid reagent based assay
T1 sequence (P0DUB6 whole entry): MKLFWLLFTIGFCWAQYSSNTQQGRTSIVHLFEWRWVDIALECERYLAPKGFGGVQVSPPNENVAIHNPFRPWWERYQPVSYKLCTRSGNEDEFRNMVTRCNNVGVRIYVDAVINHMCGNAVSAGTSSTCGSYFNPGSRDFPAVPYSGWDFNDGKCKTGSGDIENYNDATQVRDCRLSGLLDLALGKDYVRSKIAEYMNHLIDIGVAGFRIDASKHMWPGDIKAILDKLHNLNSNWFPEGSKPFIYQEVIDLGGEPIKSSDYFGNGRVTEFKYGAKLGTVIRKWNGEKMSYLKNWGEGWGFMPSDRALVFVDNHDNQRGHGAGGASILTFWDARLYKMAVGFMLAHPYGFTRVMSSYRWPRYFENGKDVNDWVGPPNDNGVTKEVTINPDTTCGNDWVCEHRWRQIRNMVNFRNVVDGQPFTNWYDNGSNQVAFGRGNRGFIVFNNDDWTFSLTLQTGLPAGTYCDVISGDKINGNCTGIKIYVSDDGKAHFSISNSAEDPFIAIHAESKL

Alpha glucosidase = Alpha glucosidase (Homo sapiens, UniProt O43451+P10253+P14410+Q2M2H8); experiment: Inhibition of alpha-glucosidase (unknown origin); assay type: protein assay
[1] = system: COc1ccc(C(=O)Cn2nnc3cc(C)c(C)cc32)cc1; experiment: (§1) Competitive inhibition of alpha-amylase (unknown origin) assessed as substrate Vmax using p-nitrophenyl-R-D-maltoside as substrate incubated for 30 mins by ELISA-based Lineweaver-burk plot analysis; details: Homo sapiens
Procedure, shortened: (§2)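 Kinetics: inhibitor at 0.0625, 0.125, 0.3 and 0.4 mM crossed with p-nitrophenyl-R-D-maltoside at 0.1, 0.2, 0.4, 0.8 and 1.0 mM. Enzyme dissolved in deionized water, 0.2 mg/mL per well. PIPES buffer, pH 7.0, 30 min at 25 °C. Absorbance read on a plate reader. Vmax, Km, AICc and R² obtained by enzyme-kinetic graph fitting.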

[2] = system: COc1ccc(C(=O)n2nnc3ccccc32)cc1; experiment: as §1; details: Homo sapiens; procedure, shortened: as §2
[3] = system: Cc1cc2nnn(CC(=O)c3ccc(Cl)c(Cl)c3)c2cc1C; experiment: as §1; details: Homo sapiens; procedure, shortened: as §2
[4] = system: Cc1cc2nnn(CC(=O)c3ccc(Cl)cc3)c2cc1C; experiment: as §1; details: Homo sapiens; procedure, shortened: as §2
[5] = system: O=C(Cn1nnc2ccccc21)c1ccc(Cl)cc1; experiment: as §1; details: Homo sapiens; procedure, shortened: as §2
[6] = system: O=C(Cn1nnc2ccccc21)c1cccc(Br)c1; experiment: as §1; details: Homo sapiens; procedure, shortened: as §2
[7] = system: O=C(c1ccc(F)cc1)n1nnc2ccccc21; experiment: as §1; details: Homo sapiens; procedure, shortened: as §2
[8] = system: O=C(c1ccc([N+](=O)[O-])cc1)n1nnc2ccccc21; experiment: as §1; details: Homo sapiens; procedure, shortened: as §2
[9] = system: O=C(c1cccc(Cl)c1)n1nnc2cc(Cl)c(Cl)cc21; experiment: as §1; details: Homo sapiens; procedure, shortened: as §2
[10] = system: COc1ccc(C(=O)Cn2nnc3cc(C)c(C)cc32)cc1; experiment: (§3) Competitive inhibition of alpha-amylase (unknown origin) assessed as substrate Km using p-nitrophenyl-R-D-maltoside as substrate incubated for 30 mins by ELISA-based Lineweaver-burk plot analysis; details: Homo sapiens; procedure, shortened: as §2
[11] = system: COc1ccc(C(=O)n2nnc3ccccc32)cc1; experiment: as §3; details: Homo sapiens; procedure, shortened: as §2
[12] = system: Cc1cc2nnn(CC(=O)c3ccc(Cl)c(Cl)c3)c2cc1C; experiment: as §3; details: Homo sapiens; procedure, shortened: as §2
[13] = system: Cc1cc2nnn(CC(=O)c3ccc(Cl)cc3)c2cc1C; experiment: as §3; details: Homo sapiens; procedure, shortened: as §2
[14] = system: O=C(Cn1nnc2ccccc21)c1ccc(Cl)cc1; experiment: as §3; details: Homo sapiens; procedure, shortened: as §2
[15] = system: O=C(Cn1nnc2ccccc21)c1cccc(Br)c1; experiment: as §3; details: Homo sapiens; procedure, shortened: as §2
[16] = system: O=C(c1ccc(F)cc1)n1nnc2ccccc21; experiment: as §3; details: Homo sapiens; procedure, shortened: as §2
[17] = system: O=C(c1ccc([N+](=O)[O-])cc1)n1nnc2ccccc21; experiment: as §3; details: Homo sapiens; procedure, shortened: as §2
[18] = system: O=C(c1cccc(Cl)c1)n1nnc2cc(Cl)c(Cl)cc21; experiment: as §3; details: Homo sapiens; procedure, shortened: as §2
[19] = system: CCCCOc1ccc(C(=O)n2nnc3ccccc32)cc1; experiment: (§4) Non-competitive inhibition of alpha-glucosidase (unknown origin) assessed as substrate Vmax using p-nitrophenyl-R-D-maltoside as substrate incubated for 30 mins at 1 min interval by ELISA-based Lineweaver-burk plot analysis; assay type: protein assay; details: Homo sapiens
[20] = system: COc1ccc(C(=O)Cn2nnc3cc(C)c(C)cc32)cc1; experiment: as §4; assay type: protein assay; details: Homo sapiens
[21] = system: Cc1cc(C(=O)n2nnc3ccccc32)cc(C)c1C; experiment: as §4; assay type: protein assay; details: Homo sapiens
[22] = system: Cc1cc2nnn(C(=O)c3ccccc3)c2cc1C; experiment: as §4; assay type: protein assay; details: Homo sapiens
[23] = system: Cc1ccc(C(=O)n2nnc3cc(Cl)c(Cl)cc32)cc1C; experiment: as §4; assay type: protein assay; details: Homo sapiens
[24] = system: O=C(Cn1nnc2ccccc21)c1cccc([N+](=O)[O-])c1; experiment: as §4; assay type: protein assay; details: Homo sapiens
[25] = system: O=C(Cn1nnc2ccccc21)c1ccccc1O; experiment: as §4; assay type: protein assay; details: Homo sapiens
[26] = system: O=C(c1ccc(Br)cc1)n1nnc2ccccc21; experiment: as §4; assay type: protein assay; details: Homo sapiens
[27] = system: O=C(c1cccc(Cl)c1)n1nnc2cc(Cl)c(Cl)cc21; experiment: as §4; assay type: protein assay; details: Homo sapiens
[28] = system: CCCCOc1ccc(C(=O)n2nnc3ccccc32)cc1; experiment: (§5) Non-competitive inhibition of alpha-glucosidase (unknown origin) assessed as substrate Km using p-nitrophenyl-R-D-maltoside as substrate incubated for 30 mins at 1 min interval by ELISA-based Lineweaver-burk plot analysis; assay type: protein assay; details: Homo sapiens
[29] = system: COc1ccc(C(=O)Cn2nnc3cc(C)c(C)cc32)cc1; experiment: as §5; assay type: protein assay; details: Homo sapiens
[30] = system: Cc1cc(C(=O)n2nnc3ccccc32)cc(C)c1C; experiment: as §5; assay type: protein assay; details: Homo sapiens
[31] = system: Cc1cc2nnn(C(=O)c3ccccc3)c2cc1C; experiment: as §5; assay type: protein assay; details: Homo sapiens
[32] = system: Cc1ccc(C(=O)n2nnc3cc(Cl)c(Cl)cc32)cc1C; experiment: as §5; assay type: protein assay; details: Homo sapiens
[33] = system: O=C(Cn1nnc2ccccc21)c1cccc([N+](=O)[O-])c1; experiment: as §5; assay type: protein assay; details: Homo sapiens
[34] = system: O=C(Cn1nnc2ccccc21)c1ccccc1O; experiment: as §5; assay type: protein assay; details: Homo sapiens
[35] = system: O=C(c1ccc(Br)cc1)n1nnc2ccccc21; experiment: as §5; assay type: protein assay; details: Homo sapiens
[36] = system: O=C(c1cccc(Cl)c1)n1nnc2cc(Cl)c(Cl)cc21; experiment: as §5; assay type: protein assay; details: Homo sapiens

IC50 (Alpha amylase)	IC50 (Alpha glucosidase)	Compound	further results
3.89 µM	3.9 µM	O=C(Cn1nnc2ccccc21)c1ccc(Cl)c(Cl)c1	
2.76 to 4.35 µM	2.79 to 4.41 µM	O=C(Cn1nnc2ccccc21)c1ccc(Br)cc1	
3.66 µM	3.82 µM	Cc1ccc(C(=O)n2nnc3cc(Cl)c(Cl)cc32)cc1C	
4.92 µM	4.98 µM	O=C(Cn1nnc2ccccc21)c1ccc(-c2ccccc2)cc1	
4.3 µM	4.42 µM	Cc1cccc(C(=O)n2nnc3ccccc32)c1	
2.8 µM	2.82 µM	O=C(c1ccc(F)cc1)n1nnc2ccccc21	
5.38 µM	5.29 µM	O=C(c1ccccc1)n1nnc2ccccc21	
5.4 µM	5.6 µM	CCCCOc1ccc(C(=O)n2nnc3ccccc32)cc1	
		Alpha amylase (Homo sapiens) (from UniProt P0DUB6)	Vmax [1]: 505 µM/min; Vmax [2]: 554 µM/min; Vmax [3]: 593 µM/min; Vmax [4]: 514 µM/min; Vmax [5]: 527 µM/min; Vmax [6]: 512 µM/min; Vmax [7]: 522 µM/min; Vmax [8]: 512 µM/min; Vmax [9]: 514 µM/min; Km [10]: 200 µM; Km [11]: 210 µM; Km [12]: 240 µM; Km [13]: 180 µM; Km [14]: 200 µM; Km [15]: 210 µM; Km [16]: 190 µM; Km [17]: 200 µM; Km [18]: 200 µM
3.21 µM	3.3 µM	Cc1cc2nnn(CC(=O)c3ccccc3O)c2cc1C	
4.89 µM	4.91 µM	O=C(Cn1nnc2ccccc21)c1ccccc1	
3.66 µM	3.7 µM	O=C(c1ccccc1)n1nnc2cc(Cl)c(Cl)cc21	
2 µM	2.04 µM	Cc1cc2nnn(CC(=O)c3ccc(Cl)c(Cl)c3)c2cc1C	
4.02 µM	4 µM	O=C(Cn1nnc2ccccc21)c1cccc([N+](=O)[O-])c1	
2.51 µM	2.6 µM	COc1ccc(C(=O)Cn2nnc3cc(C)c(C)cc32)cc1	
2.99 µM	3 µM	O=C(c1cccc(Cl)c1)n1nnc2cc(Cl)c(Cl)cc21	
4.28 µM	4.32 µM	Nc1cc(C(=O)n2nnc3ccccc32)ccc1Cl	
4.08 µM	4.1 µM	Cc1cc(C(=O)n2nnc3ccccc32)ccc1[N+](=O)[O-]	

IC50 (Alpha amylase)	IC50 (Alpha glucosidase)	Compound	further results
3.51 µM	3.47 µM	O=C(Cn1nnc2ccccc21)c1cccc(Cl)c1Cl	
3.53 µM	3.41 µM	Cc1cc2nnn(CC(=O)c3ccccc3)c2cc1C	
3.13 µM	3.2 µM	O=C(c1ccc(Br)cc1)n1nnc2ccccc21	
2.98 µM	2.99 µM	COc1ccc(C(=O)n2nnc3ccccc32)cc1	
4.42 µM	4.5 µM	COc1ccc(C(=O)Cn2nnc3ccccc32)cc1	
4.35 µM	4.41 µM	O=C(Cn1nnc2ccccc21)c1cccc(Br)c1	
4.73 µM	4.8 µM	Cc1ccc(C(=O)n2nnc3ccccc32)cc1C	
5.72 µM	5.63 µM	O=C(c1ccc(F)c(F)c1Cl)n1nnc2ccccc21	
4.56 µM	4.78 µM	Cc1ccc(C(=O)Cn2nnc3ccccc32)cc1	
5 µM	5.23 µM	O=C(c1c(F)cccc1F)n1nnc2ccccc21	
2.41 µM	2.5 µM	O=C(Cn1nnc2ccccc21)c1ccc(Cl)cc1	
4.9 µM	4.87 µM	O=C(Cn1nnc2ccccc21)c1ccccc1O	
4.77 µM	4.79 µM	COc1ccccc1C(=O)n1nnc2ccccc21	
4.12 µM	4.23 µM	Cc1cc(C(=O)n2nnc3ccccc32)cc(C)c1C	
2.12 µM	2.21 µM	Cc1cc2nnn(CC(=O)c3ccc(Cl)cc3)c2cc1C	
2.92 µM	2.97 µM	O=C(c1ccc([N+](=O)[O-])cc1)n1nnc2ccccc21	
3.32 µM	3.4 µM	Cc1cc2nnn(C(=O)c3ccccc3)c2cc1C	
		Alpha glucosidase (Homo sapiens) (from UniProt O43451+P10253+P14410+Q2M2H8)	Vmax [19]: 621 µM/min; Vmax [20]: 620 µM/min; Vmax [21]: 612 µM/min; Vmax [22]: 602 µM/min; Vmax [23]: 620 µM/min; Vmax [24]: 618 µM/min; Vmax [25]: 601 µM/min; Vmax [26]: 612 µM/min; Vmax [27]: 620 µM/min; Km [28]: 240 µM; Km [29]: 210 µM; Km [30]: 200 µM; Km [31]: 200 µM; Km [32]: 240 µM; Km [33]: 260 µM; Km [34]: 250 µM; Km [35]: 200 µM; Km [36]: 250 µM
